CHOP inh – blocks CHOP induction under ER stress; AID 2732; inhibition, % at 10 µM; CHO-K1 CHOP-promoter luciferase, tunicamycin-induced, 15-18 h; hit rate 3.8% among 220,000;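 active = compounds that reduced the stress-induced luciferase reporter signal by more than about 70% of percent inhibition, limit read from the data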;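 note: 0% = tunicamycin plus vehicle and 100% = wells without tunicamycin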
UPR CHOP act – activators of apoptotic arm of unfolded protein response (CHOP); CHO-CHOP luciferase reporter, UPR activation, luminescence; percent of tunicamycin response over DMSO baseline; activation, % at 10 µM; hit rate 0.34% among 330,000; AID 449763;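 active = at 10 µM dose, activation of 40% or more, normalized to positive control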;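 note: 100% = tunicamycin at 10 µg/mL and 0% = DMSO alone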
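Evaluation: % reporter activation, DMSO baseline versus tunicamycin full activation; System: CHO-CHOP luciferase reporter cell line; Input: 500 cells/well; Incubation: 6 h compound treatment, 37 °C; Measured by: Steady-Glo luciferase luminescence; Dosing: one dose, 10 µM in 0.5% DMSO; Buffer or medium: F12 medium, 10% FBS; Benchmarks: positive tunicamycin 10 µg/mL, negative DMSO alone.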
697 NFkB inh – inhibitors of the PMA/ionomycin-induced NF-kB reporter in 697 B cells; hit rate 0.33% among 330,000; 697 B-cell NF-kB luciferase reporter, 16 h; inhibition, % at 4 µM; in the data active = inhibition above about 35%
Jurkat NFkB inh – inhibitors of the PMA/ionomycin-induced NF-kB reporter in Jurkat cells. PMA/ionomycin-induced NF-kB luciferase reporter, luminescence. inhibition, % at 4 µM. hit rate 0.53% among 330,000; in the data active = inhibition above about 50%
XBP1 UPR activ – activators of adaptive arm of unfolded protein response (XBP1); CHO-XBP1 luciferase reporter, IRE1-XBP1 UPR activation, luminescence; percent of tunicamycin response, DMSO as zero; activation, % at 20 µM; hit rate 0.33% among 330,000; AID 463104;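 active = versus positive control, 20 µM dose yields 30% or more activation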;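 note: 100% = tunicamycin at 10 µg/mL and 0% = DMSO only wells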
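Signal: luciferase luminescence; Assay system: CHO-XBP1 luciferase reporter cells; Amount: one thousand reporter cells per well; Dosing: 20 µM single concentration, DMSO 1%; Benchmarks: high control tunicamycin 10 µg/mL final, low control DMSO vehicle only; Schedule: 6 h compound exposure at 37 °C, 5% CO2; Evaluation: percent activation relative to tunicamycin reference.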
XBP1 UPR conf – confirmation of adaptive unfolded protein response (XBP1) activators; shares compounds with XBP1 UPR activ; CHO-XBP1 IRE1-XBP1 luciferase reporter, luminescence; activation, % at 20 µM; hit rate 63% among 1,000;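 active = reporter signal at least 30% of the positive control's activation in two or more of four replicate wells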;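 note: plate controls were DMSO negative control for no effect and tunicamycin 10 µg/mL positive control for full effect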
The depositor's hits bear a star. This excerpt belongs to a sample that is enriched for hits.

How did Cn1cc(/C=C(\C#N)C(=O)Nc2cccc([N+](=O)[O-])c2)c2ccccc21 do in these assays?
CHOP inh: -36; UPR CHOP act: 26; 697 NFkB inh: 24; Jurkat NFkB inh: -5; XBP1 UPR activ: 79*; XBP1 UPR conf: 73*

How did COc1ccc(C2CC(c3ccccc3O)=NN2c2ccccc2)cc1 (centres undefined) do in these assays?
UPR CHOP act: -1; 697 NFkB inh: 12; Jurkat NFkB inh: 3; XBP1 UPR activ: -2

Results for CCC(C)C(NC(N)=O)C(=O)Nc1ccc(OCc2ccccc2)cc1 (centres undefined) ?
CHOP inh: 13; UPR CHOP act: 3; 697 NFkB inh: 14; Jurkat NFkB inh: -6; XBP1 UPR activ: 2

What do the screens show for `COc1ccc(-c2nn(-c3ccccc3)cc2/C=C/C(=O)OCC(=O)Nc2cccc(C#N)c2)cc1`?
CHOP inh: 3; UPR CHOP act: 15; 697 NFkB inh: -14; Jurkat NFkB inh: 0; XBP1 UPR activ: 66*; XBP1 UPR conf: 97*

How did O=C(/C=C/c1ccccc1Cl)NCCCn1ccnc1 do in these assays?
UPR CHOP act: 4; 697 NFkB inh: -1; Jurkat NFkB inh: -2; XBP1 UPR activ: -2

What do the screens show for `COc1cc(OC)cc(C(=O)Nc2ccccc2-c2nnn(CC(=O)Nc3cc(C)on3)n2)c1`?
UPR CHOP act: 2; 697 NFkB inh: 0; Jurkat NFkB inh: -7; XBP1 UPR activ: 327*; XBP1 UPR conf: 1

What do the screens show for `Cc1nc(Nc2nc(-c3ccccc3)cc(=O)[nH]2)nc2ccccc12`?
UPR CHOP act: 3; 697 NFkB inh: 21; Jurkat NFkB inh: -11; XBP1 UPR activ: 84*; XBP1 UPR conf: 132*

How did CNc1nc(Nc2ccc([N+](=O)[O-])cc2)nc(OCC(F)(F)F)n1 do in these assays?
UPR CHOP act: -1; 697 NFkB inh: 10; Jurkat NFkB inh: 2; XBP1 UPR activ: 122*; XBP1 UPR conf: 3

What do the screens show for `Cc1cc(C)c2c(c1)/C(=N\N=c1\sc3ccccc3n1C)C(=O)N2`?
CHOP inh: 69; UPR CHOP act: 18; 697 NFkB inh: -14; Jurkat NFkB inh: -5; XBP1 UPR activ: 30*; XBP1 UPR conf: 28

How did Cc1cc(NC(=O)c2cncc(Br)c2)ccc1NC(=O)c1cc2ccccc2o1 do in these assays?
UPR CHOP act: 26; 697 NFkB inh: -50; Jurkat NFkB inh: 8; XBP1 UPR activ: 35*; XBP1 UPR conf: 81*

Results for c1ccc(C2C/C(=N\N3CCOCC3)c3ccccc3O2)cc1 (centres undefined) ?
CHOP inh: -21; UPR CHOP act: 0; 697 NFkB inh: 3; Jurkat NFkB inh: -34; XBP1 UPR activ: 2

Results for O=C(Nc1ccc(F)cc1)c1nc[nH]c1C(=O)Nc1ccc([N+](=O)[O-])cc1 ?
CHOP inh: -39; UPR CHOP act: 8; 697 NFkB inh: 2; Jurkat NFkB inh: 15; XBP1 UPR activ: 14

Results for O=C(NCC1CCCO1)c1nn2c(C(F)(F)F)cc(-c3cc(Br)cs3)nc2c1Br (centres undefined) ?
UPR CHOP act: 6; 697 NFkB inh: 4; Jurkat NFkB inh: -6; XBP1 UPR activ: 42*; XBP1 UPR conf: 40*

How did CCN(CC)CCn1c(O)c(N=O)c2ccccc21 do in these assays?
CHOP inh: 17; UPR CHOP act: -2; 697 NFkB inh: 1; Jurkat NFkB inh: -7; XBP1 UPR activ: -1

Results for Cc1cn([C@@H](CCCCNC(=O)OC(C)(C)C)C(=O)NCCCCCCCCCCC(=O)N2CCN(C(=O)OC(C)(C)C)CC2)nn1 ?
UPR CHOP act: 5; 697 NFkB inh: -59; Jurkat NFkB inh: 33; XBP1 UPR activ: -3

Results for CCOC(=O)N1CCC(NC(=O)CCS(=O)(=O)c2ccc3c(c2)CCN3C(=O)CC)CC1 ?
CHOP inh: 13; UPR CHOP act: 3; 697 NFkB inh: 16; Jurkat NFkB inh: -1; XBP1 UPR activ: -3

Results for COc1ccc(-c2nnc(-c3ccc(N(C)C)cc3)o2)cc1 ?
CHOP inh: 46; UPR CHOP act: 3; 697 NFkB inh: -77; Jurkat NFkB inh: -67; XBP1 UPR activ: 2

Results for COc1ccc2oc(-c3ccc(NC(=O)c4ccc(N5CCOCC5)c([N+](=O)[O-])c4)cc3)nc2c1 ?
CHOP inh: 2; UPR CHOP act: 3; 697 NFkB inh: -227; Jurkat NFkB inh: -15; XBP1 UPR activ: 64*; XBP1 UPR conf: 23

What do the screens show for `CCN1/C(=C/C(C)=O)Sc2ccc(OC)cc21`?
CHOP inh: 23; UPR CHOP act: 0; 697 NFkB inh: 8; Jurkat NFkB inh: -4; XBP1 UPR activ: -2

What do the screens show for `COc1ccc(N(C(=O)Cn2nnc(-c3ccccc3F)n2)C(C(=O)NCC2CCCO2)c2ccc(Cl)cc2)cc1` (centres undefined)?
CHOP inh: -20; UPR CHOP act: 4; 697 NFkB inh: 8; Jurkat NFkB inh: -4; XBP1 UPR activ: 41*; XBP1 UPR conf: 3

Results for N#Cc1ccc(S(=O)(=O)N2CCc3[nH]c4ccc(F)cc4c3C2)cc1 ?
CHOP inh: -4; UPR CHOP act: -1; 697 NFkB inh: 14; Jurkat NFkB inh: 4; XBP1 UPR activ: -3

Results for CC(C)CN=C(NS(=O)(=O)c1ccccc1)C(Cl)(Cl)Cl ?
CHOP inh: 54; UPR CHOP act: 10; 697 NFkB inh: 16; Jurkat NFkB inh: 4; XBP1 UPR activ: 47*; XBP1 UPR conf: 60*

How did O=C(Nc1cccc(Cl)c1)c1cc(F)cc2c1OCOC2 do in these assays?
CHOP inh: 6; UPR CHOP act: 3; 697 NFkB inh: 3; Jurkat NFkB inh: -6; XBP1 UPR activ: 3

Results for Cc1nc(NC(=O)c2cc3c(C)nn(-c4ccccc4)c3s2)sc1C(=O)Nc1ccccc1 ?
CHOP inh: -18; UPR CHOP act: 1; 697 NFkB inh: 4; Jurkat NFkB inh: -8; XBP1 UPR activ: 49*; XBP1 UPR conf: 54*

What do the screens show for `COc1ccccc1CC(=O)Nc1ccc(-c2noc(COc3ccc(Cl)c(C)c3)n2)cc1`?
CHOP inh: -12; UPR CHOP act: 6; 697 NFkB inh: 1; Jurkat NFkB inh: 5; XBP1 UPR activ: 31*; XBP1 UPR conf: 8

What do the screens show for `CCn1c(/C=C/c2ccc(O)c(O)c2)nc2ccccc2c1=O`?
UPR CHOP act: 37; 697 NFkB inh: -29; Jurkat NFkB inh: 14; XBP1 UPR activ: 37*; XBP1 UPR conf: 21

What do the screens show for `Cc1ccc(Cn2c(SC(C)C(N)=O)nc3ccccc3c2=O)cc1` (centres undefined)?
CHOP inh: -5; UPR CHOP act: 1; 697 NFkB inh: 16; Jurkat NFkB inh: 8; XBP1 UPR activ: -3
